Measurements as given in article PMC4885513 (The Journal of Pharmacology and Experimental Therapeutics, 2016).
“Also recorded” adds a separate entry of the source. Read-outs that look alike come from different tables or passages of the source.

Assays:
[1] = biological target: T1, α1β3γ2S receptors (Rattus norvegicus, UniProt P62813+P63079); settings: GABA EC3-7, Xenopus oocytes, ref Luger et al. (2015); cited from earlier work
[2] = test system: pentylenetetrazole (PTZ)-induced seizure threshold; settings: 3 mg/kg i.p., 30 min before test; ref Hintersteiner et al. (2014); cited from earlier work
[3] = biological target: α1β1γ2S receptors (Rattus norvegicus, UniProt P15431+P62813); experiment: IGABA enhancement; format: cell-based; settings: for Emax: read-out: maximal IGABA enhancement (Emax); for Hill-coefficient (nH): α1β1γ2S, GABA EC3-7, Xenopus oocytes
Summary of the method: (§1)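 Rat α1, β1/β2/β3 and γ2S cRNAs (100–2000 ng/μl/subunit, about 10–50 nl) were injected into collagenase-treated stage V–VI Xenopus oocytes held at 18°C in ND96. The α:β:γ ratio was 1:1:10 for β2 and β3 and 3:1:10 for β1. Recordings used two-electrode voltage clamp at −70 mV in a HEPES bath at pH 7.4. Compound (≤500 µM, DMSO matched) was applied with per-oocyte GABA EC3–7 by fast perfusion. Oocytes above 5 µA were excluded. Enhancement = I(GABA+Comp)/IGABA − 1, Hill-fitted for EC50, Emax and nH; ≥3 oocytes, ≥2 batches.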

[4] = test system: locomotor activity; experiment: Open-field test; format: in vivo, male C57BL/6N mice; settings: for total distance covered in the open field test: 30 min before test, 10 min test, control 38.3 ± 1.5 m
[5] = test system: pentylenetetrazole (PTZ)-induced seizure threshold; experiment: PTZ-induced seizure threshold; format: in vivo, male C57BL/6N mice; settings: for PTZ-induced seizure threshold: 30 min before test, saline control 40.4 ± 1.4
Summary of the method: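 Male C57BL/6N mice aged 3–6 months received compound i.p. 30 min before testing. Vehicle was 0.9% NaCl with 10% DMSO and 3% Tween 80. PTZ (10 mg/ml in saline, pH 7.4) was infused into the tail vein at 100 µl/min in freely moving animals until seizure onset. Threshold was the infused PTZ dose per body weight (mg/kg). ≥3 mice per point; one-way ANOVA with Bonferroni.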

[6] = test system: GABAA channels; settings: ref Khom et al., 2007; cited from earlier work
[7] = biological target: α1β2γ2S receptors (Rattus norvegicus, UniProt P62813+P63138); experiment: IGABA enhancement; format: cell-based; settings: for Emax: read-out: maximal IGABA enhancement (Emax); for Hill-coefficient (nH): α1β2γ2S, GABA EC3-7, Xenopus oocytes
Summary of the method: as §1

[8] = biological target: T1, α1β3γ2S receptors; experiment: IGABA enhancement; format: cell-based; settings: for Emax: read-out: maximal IGABA enhancement (Emax); for Hill-coefficient (nH): GABA EC3-7, Xenopus oocytes
Summary of the method: as §1

α1β2γ2S receptors, sequence (P63138 25-474 limits assumed): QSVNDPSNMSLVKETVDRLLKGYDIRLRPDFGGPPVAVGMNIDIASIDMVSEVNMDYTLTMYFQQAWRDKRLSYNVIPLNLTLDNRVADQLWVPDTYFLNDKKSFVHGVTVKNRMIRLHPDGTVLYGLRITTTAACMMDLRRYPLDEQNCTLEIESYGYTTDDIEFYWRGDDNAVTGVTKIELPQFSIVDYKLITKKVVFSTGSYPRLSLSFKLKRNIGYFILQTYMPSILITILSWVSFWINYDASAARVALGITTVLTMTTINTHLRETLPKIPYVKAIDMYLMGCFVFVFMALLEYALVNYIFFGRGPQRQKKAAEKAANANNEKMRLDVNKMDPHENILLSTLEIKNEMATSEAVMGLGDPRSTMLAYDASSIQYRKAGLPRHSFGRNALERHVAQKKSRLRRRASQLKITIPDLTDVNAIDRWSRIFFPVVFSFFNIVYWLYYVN
α1β2γ2S receptors, sequence (P62813 28-455): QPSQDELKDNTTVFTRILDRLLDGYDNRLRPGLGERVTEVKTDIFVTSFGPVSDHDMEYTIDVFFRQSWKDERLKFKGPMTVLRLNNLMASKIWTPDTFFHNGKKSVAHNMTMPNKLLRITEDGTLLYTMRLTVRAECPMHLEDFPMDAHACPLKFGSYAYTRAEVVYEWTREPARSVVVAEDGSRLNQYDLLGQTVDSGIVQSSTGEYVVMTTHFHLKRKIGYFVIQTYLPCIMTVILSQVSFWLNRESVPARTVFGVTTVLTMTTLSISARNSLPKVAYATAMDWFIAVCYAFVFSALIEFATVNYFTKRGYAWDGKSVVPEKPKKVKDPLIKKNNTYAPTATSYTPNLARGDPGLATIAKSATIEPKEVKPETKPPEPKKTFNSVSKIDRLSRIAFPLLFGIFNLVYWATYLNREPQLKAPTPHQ
α1β2γ2S receptors, sequence (P18508 39-466 partner): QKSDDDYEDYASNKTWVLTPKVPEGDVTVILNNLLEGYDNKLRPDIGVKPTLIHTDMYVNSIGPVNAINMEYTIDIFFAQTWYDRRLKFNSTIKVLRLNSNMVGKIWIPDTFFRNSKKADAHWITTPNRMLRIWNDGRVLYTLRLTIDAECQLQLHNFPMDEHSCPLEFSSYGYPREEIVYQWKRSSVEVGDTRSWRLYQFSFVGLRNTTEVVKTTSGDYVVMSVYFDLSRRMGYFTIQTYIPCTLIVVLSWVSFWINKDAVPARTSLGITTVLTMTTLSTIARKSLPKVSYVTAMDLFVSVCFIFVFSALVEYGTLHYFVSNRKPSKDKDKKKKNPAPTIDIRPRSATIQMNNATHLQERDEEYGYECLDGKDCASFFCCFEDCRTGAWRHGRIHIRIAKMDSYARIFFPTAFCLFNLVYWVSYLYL
T1 sequence (P63079 26-473): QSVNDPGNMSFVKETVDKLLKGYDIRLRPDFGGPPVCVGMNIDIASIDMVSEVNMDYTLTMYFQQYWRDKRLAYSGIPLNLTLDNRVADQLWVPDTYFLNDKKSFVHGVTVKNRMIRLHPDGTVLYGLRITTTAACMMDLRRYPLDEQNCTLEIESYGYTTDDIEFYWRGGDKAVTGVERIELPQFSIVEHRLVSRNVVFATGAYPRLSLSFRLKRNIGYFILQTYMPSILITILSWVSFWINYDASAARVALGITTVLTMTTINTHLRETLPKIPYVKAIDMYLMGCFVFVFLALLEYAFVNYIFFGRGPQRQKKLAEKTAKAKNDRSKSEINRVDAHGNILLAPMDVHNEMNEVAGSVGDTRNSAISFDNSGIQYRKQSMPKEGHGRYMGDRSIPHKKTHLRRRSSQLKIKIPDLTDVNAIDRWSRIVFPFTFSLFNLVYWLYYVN
T1 sequence (P62813 28-455): as the sequence (P62813 28-455) above
T1 sequence (P18508 39-466 partner): as the sequence (P18508 39-466 partner) above
α1β1γ2S receptors, sequence (P15431 26-474): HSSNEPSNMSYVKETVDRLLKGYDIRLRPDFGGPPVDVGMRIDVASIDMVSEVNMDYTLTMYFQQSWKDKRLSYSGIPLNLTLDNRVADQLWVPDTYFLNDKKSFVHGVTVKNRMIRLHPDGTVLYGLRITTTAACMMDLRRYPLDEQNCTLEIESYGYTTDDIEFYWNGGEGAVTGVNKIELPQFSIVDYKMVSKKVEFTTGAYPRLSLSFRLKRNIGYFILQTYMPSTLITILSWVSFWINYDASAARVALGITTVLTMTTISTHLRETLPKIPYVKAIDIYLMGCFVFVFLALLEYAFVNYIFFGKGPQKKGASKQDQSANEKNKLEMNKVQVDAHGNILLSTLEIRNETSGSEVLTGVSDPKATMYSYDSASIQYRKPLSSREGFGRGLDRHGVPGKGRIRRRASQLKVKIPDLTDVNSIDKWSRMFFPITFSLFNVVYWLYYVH
α1β1γ2S receptors, sequence (P62813 28-455): as the sequence (P62813 28-455) above
α1β1γ2S receptors, sequence (P18508 39-466 partner): as the sequence (P18508 39-466 partner) above

SMILES	EC50 [3] [µM]	Emax [3] [%]	Hill-coefficient (nH) [3]	total distance covered in the open field test ([4]; 30 mg/kg i.p.) [m]	effect on locomotor activity vs control ([4]; any tested dose i.p.)	PTZ-induced seizure threshold ([5]; 10 mg/kg i.p.) [mg/kg PTZ]	PTZ-induced seizure threshold ([5]; 30 mg/kg i.p.) [mg/kg PTZ]	EC50 [7] [µM]	Emax [7] [%]	Hill-coefficient (nH) [7]	EC50 [8] [µM]	Emax [8] [%]	Hill-coefficient (nH) ([8]; α1β3γ2S)	effect on locomotor activity vs control ([4]; low doses (≤10 mg/kg) i.p.)	other results
CC1=C2[C@H](/C=C(\C)C(=O)O)CC[C@@H](C)[C@H]2CC1 [VA, Valerenic acid, reference compound]	74.4 ± 19.3	111 ± 16	1.6 ± 0.5	37.6 ± 2.5	did not differ significantly	49.0 ± 1.8	43.4 ± 1.8	23.1 ± 4.2	721 ± 68	1.4 ± 0.2					Hill-coefficient (nH) [1]: 1.5 ± 0.3; PTZ-induced seizure threshold [2]: 47.7 ± 1.4 mg/kg PTZ; total distance covered in the open field test ([4]; 1 mg/kg i.p.): 34.9 ± 1.3 m; total distance covered in the open field test ([4]; 3 mg/kg i.p.): 38.7 ± 2.1 m; total distance covered in the open field test ([4]; 10 mg/kg i.p.): 38.0 ± 1.4 m; effect on PTZ-induced seizure threshold ([5]; doses <3 mg/kg body weight i.p.): did not alter seizure threshold; concentration directly activating GABAA channels in the absence of GABA [6]: ≥ 30 µM
CC1=C2[C@H](/C=C(\C)C(N)=O)CC[C@@H](C)[C@H]2CC1 [VA-A, (E)-3-((4S,7R,7aR)-3,7-dimethyl-2,4,5,6,7,7a-hexahydro-1H-inden-4-yl)-2-methylacrylamide]	66.6 ± 34.6	218 ± 78	1.8 ± 0.6	23.5±2.2		55.4 ± 0.7	50.6 ± 2.2	14 ± 2.2		1.4 ± 0.2	7.5 ± 1.8	972 ± 69	1.5 ± 0.2		total distance covered in the open field test ([4]; 10 mg/kg i.p.): 29.9 ± 2.6 m; effect on locomotor activity vs control ([4]; doses of 1 and 3 mg/kg i.p.): did also not affect the total distance covered; effect on locomotor activity vs control ([4]; doses ≥10 mg/kg i.p., 10 mg/kg): reduced locomotion; also recorded: reduced locomotor activity; PTZ-induced seizure threshold ([5]; 3 mg/kg i.p.): 57.9 ± 1.9 mg/kg PTZ
CC1=C2[C@H](/C=C(\C)C#N)CC[C@@H](C)[C@H]2CC1 [VA-CN, (E)-3-((4S,7R,7aR)-3,7-dimethyl-2,4,5,6,7,7a-hexahydro-1H-inden-4-yl)-2-methylacrylonitrile]	73 ± 38.7	55 ± 14	1.7 ± 0.7	31.5±1.5		51.1 ± 0.6		56.5 ± 13.3	765 ± 117	2.5 ± 0.7	42.4 ± 15.8	522 ± 114	2.1 ± 0.8	did not affect locomotor activity	
CCN(CC)C(=O)/C(C)=C/[C@@H]1CC[C@@H](C)[C@H]2CCC(C)=C12 [VA-DEA, (E)-3-((4S,7R,7aR)-3,7-dimethyl-2,4,5,6,7,7a-hexahydro-1H-inden-4-yl)-N,N-diethyl-2-methylacrylamide]	97.2 ± 33.8	318 ± 84	1.8 ± 0.3		did not reveal any significantly different behavior		48.7±1.7	54.4 ± 11.1	573 ± 33	1.6 ± 0.3	80.8 ± 31.3	374 ± 102	1.9 ± 0.5		
CC1=C2[C@H](/C=C(\C)C(=O)N(C)C)CC[C@@H](C)[C@H]2CC1 [VA-DMA, (E)-3-((4S,7R,7aR)-3,7-dimethyl-2,4,5,6,7,7a-hexahydro-1H-inden-4-yl)-N,N,2-trimethylacrylamide]	52.5 ± 20.1	305 ± 67	1.7 ± 0.5		did not reveal any significantly different behavior			63.9 ± 23.7	594 ± 36	1.3 ± 0.2	48 ± 16	415 ± 61	1.4 ± 0.2		effect on PTZ-induced seizure threshold vs diluent-treated controls ([5]; any tested dose i.p.): did not significantly differ
CCNC(=O)/C(C)=C/[C@@H]1CC[C@@H](C)[C@H]2CCC(C)=C12 [VA-EA, (E)-3-((4S,7R,7aR)-3,7-dimethyl-2,4,5,6,7,7a-hexahydro-1H-inden-4-yl)-N-ethyl-2-methylacrylamide]	51.4 ± 19.8	458 ± 124	1.6 ± 0.3		did not reveal any significantly different behavior		55.6 ± 0.4	11 ± 3.6	554 ± 49	1.6 ± 0.3	27.2 ± 6.7	677 ± 64	1.3 ± 0.2		
CNC(=O)/C(C)=C/[C@@H]1CC[C@@H](C)[C@H]2CCC(C)=C12 [VA-MA, (E)-3-((4S,7R,7aR)-3,7-dimethyl-2,4,5,6,7,7a-hexahydro-1H-inden-4-yl)-N,2-dimethylacrylamide]	58.1 ± 16.5	387 ± 56	1.6 ± 0.3	29.7 ± 2.0		50.4±1.4	63.6 ± 2.5	9.1 ± 1.4	917 ± 36	1.5 ± 0.1	12.7 ± 0.9		1.5 ± 0.1	did not affect locomotor activity	effect on locomotor activity vs control ([4]; doses ≥10 mg/kg i.p.): reduced locomotion
CC1=C2[C@H](/C=C(\C)c3nnn[nH]3)CC[C@@H](C)[C@H]2CC1 [VA-TET, 5-((E)-1-((4S,7R,7aR)-3,7-dimethyl-2,4,5,6,7,7a-hexahydro-1H-inden-4-yl)prop-1-en-2-yl)-1H-tetrazole]	23.5 ± 10.9	176 ± 43	1.8 ± 0.6	19.2 ± 2.1				34.1 ± 6.3		1.0 ± 0.1	6 ± 1	668 ± 57	1.1 ± 0.1	did not affect locomotor activity	increase in potency on β3-containing receptors compared with VA ([8]; EC50 ratio VA / VA-TET, α1β3γ2S): approximately threefold; effect on locomotor activity vs control ([4]; doses ≥10 mg/kg i.p.): reduced locomotion; PTZ-induced seizure threshold ([5]; 0.3 mg/kg i.p.): 47.3 ± 0.5 mg/kg PTZ; effect on PTZ-induced seizure threshold ([5]; doses ≥1 mg/kg i.p.): lost its anticonvulsive properties
